In ChEMBL document CHEMBL2375348, “Aminopropylindenes derived from Grundmann's ketone as a novel chemotype of oxidosqualene cyclase inhibitors” (Eur J Med Chem, 2013):
pIC50: −log10 of the molar value.

How the values were obtained:
[1] = system: HL-60; assay: Cytotoxicity against human HL60 cells after 24 hrs by MTT assay; format: cell-based; settings: HL-60, 24 h
[2] = target: T1, Lanosterol synthase (Homo sapiens, UniProt P48449); assay: Inhibition of human lanosterol synthase expressed in Saccharomyces cerevisiae SMY8[pSOB1.1] using [14C]-(3S)-2,3-oxidosqualene as substrate
T1 sequence (P48449 whole entry): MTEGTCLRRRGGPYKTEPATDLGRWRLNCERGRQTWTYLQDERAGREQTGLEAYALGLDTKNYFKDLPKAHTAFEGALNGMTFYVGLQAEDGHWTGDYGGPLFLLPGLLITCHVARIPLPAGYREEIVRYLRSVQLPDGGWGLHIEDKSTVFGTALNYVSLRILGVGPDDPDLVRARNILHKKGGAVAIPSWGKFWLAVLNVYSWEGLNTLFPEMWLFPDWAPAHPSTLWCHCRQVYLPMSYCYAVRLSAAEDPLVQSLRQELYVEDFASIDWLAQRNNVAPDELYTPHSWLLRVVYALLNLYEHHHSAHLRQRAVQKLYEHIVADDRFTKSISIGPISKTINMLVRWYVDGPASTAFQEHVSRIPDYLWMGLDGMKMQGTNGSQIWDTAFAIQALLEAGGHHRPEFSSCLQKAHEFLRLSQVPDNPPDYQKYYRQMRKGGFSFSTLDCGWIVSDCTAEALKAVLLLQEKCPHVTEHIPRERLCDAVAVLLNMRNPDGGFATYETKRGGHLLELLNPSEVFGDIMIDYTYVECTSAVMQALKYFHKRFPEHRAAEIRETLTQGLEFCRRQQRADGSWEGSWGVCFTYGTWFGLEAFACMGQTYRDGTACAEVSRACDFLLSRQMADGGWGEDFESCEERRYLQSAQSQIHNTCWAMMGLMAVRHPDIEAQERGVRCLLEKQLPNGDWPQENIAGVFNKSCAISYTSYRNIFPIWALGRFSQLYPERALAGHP

[3] = target: Cycloartenol synthase (Arabidopsis thaliana, UniProt P38605); assay: Inhibition of Arabidopsis thaliana cycloartenol synthase expressed in Saccharomyces cerevisiae SMY8[pSM60.21] using [14C]-(3S)-2,3-oxidosqualene as substrate
Procedure, shortened: (§1)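 ERG7-deficient hem1 yeast SMY8 strains were grown aerobically at 30 °C in YPD with hemin and ergosterol, then induced in YPG with hemin (plus ergosterol for A. thaliana). Lyticase/Potter homogenates were incubated with [14C]-(3S)-2,3-oxidosqualene (1000 cpm) at increasing inhibitor levels. Reactions were stopped with KOH/MeOH and saponified at 80 °C for 30 min; extracted conversion was read by TLC radioscan. IC50 came from nonlinear regression; two experiments, each in duplicate.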

[4] = Inhibition of Trypanosoma cruzi lanosterol synthase expressed in Saccharomyces cerevisiae SMY8[pBJ1.21] using [14C]-(3S)-2,3-oxidosqualene as substrate; procedure, shortened: as §1
[5] = target: T2, Lanosterol synthase (Pneumocystis carinii, UniProt Q96WJ0); assay: Inhibition of Pneumocystis carinii lanosterol synthase expressed in Saccharomyces cerevisiae SMY8[pBJ4.21] using [14C]-(3S)-2,3-oxidosqualene as substrate; procedure, shortened: as §1
T2 sequence (Q96WJ0 whole entry): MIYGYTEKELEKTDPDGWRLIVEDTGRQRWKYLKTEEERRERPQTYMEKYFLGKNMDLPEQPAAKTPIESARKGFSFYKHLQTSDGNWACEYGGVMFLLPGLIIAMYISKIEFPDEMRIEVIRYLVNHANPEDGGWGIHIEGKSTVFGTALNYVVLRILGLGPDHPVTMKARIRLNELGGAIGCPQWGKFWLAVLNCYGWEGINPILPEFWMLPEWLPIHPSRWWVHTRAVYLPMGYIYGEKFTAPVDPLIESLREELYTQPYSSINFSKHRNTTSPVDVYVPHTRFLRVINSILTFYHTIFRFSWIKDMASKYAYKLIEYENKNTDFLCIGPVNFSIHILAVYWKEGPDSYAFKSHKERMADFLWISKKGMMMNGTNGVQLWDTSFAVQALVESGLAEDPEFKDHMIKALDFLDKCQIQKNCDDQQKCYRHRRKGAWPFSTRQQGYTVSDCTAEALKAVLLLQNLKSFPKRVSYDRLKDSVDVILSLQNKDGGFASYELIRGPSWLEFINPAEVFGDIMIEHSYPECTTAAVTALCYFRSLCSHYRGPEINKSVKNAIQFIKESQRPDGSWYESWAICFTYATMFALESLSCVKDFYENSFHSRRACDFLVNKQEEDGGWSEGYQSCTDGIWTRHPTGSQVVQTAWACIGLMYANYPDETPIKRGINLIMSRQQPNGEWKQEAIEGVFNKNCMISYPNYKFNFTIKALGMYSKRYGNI

[6] = target: T3, Lanosterol synthase ERG7 (Saccharomyces cerevisiae S288c, UniProt P38604); assay: Inhibition of wild type yeast lanosterol synthase expressed in Saccharomyces cerevisiae SMY8[pSM61.21] using [14C]-(3S)-2,3-oxidosqualene as substrate; procedure, shortened: as §1
T3 sequence (P38604 whole entry): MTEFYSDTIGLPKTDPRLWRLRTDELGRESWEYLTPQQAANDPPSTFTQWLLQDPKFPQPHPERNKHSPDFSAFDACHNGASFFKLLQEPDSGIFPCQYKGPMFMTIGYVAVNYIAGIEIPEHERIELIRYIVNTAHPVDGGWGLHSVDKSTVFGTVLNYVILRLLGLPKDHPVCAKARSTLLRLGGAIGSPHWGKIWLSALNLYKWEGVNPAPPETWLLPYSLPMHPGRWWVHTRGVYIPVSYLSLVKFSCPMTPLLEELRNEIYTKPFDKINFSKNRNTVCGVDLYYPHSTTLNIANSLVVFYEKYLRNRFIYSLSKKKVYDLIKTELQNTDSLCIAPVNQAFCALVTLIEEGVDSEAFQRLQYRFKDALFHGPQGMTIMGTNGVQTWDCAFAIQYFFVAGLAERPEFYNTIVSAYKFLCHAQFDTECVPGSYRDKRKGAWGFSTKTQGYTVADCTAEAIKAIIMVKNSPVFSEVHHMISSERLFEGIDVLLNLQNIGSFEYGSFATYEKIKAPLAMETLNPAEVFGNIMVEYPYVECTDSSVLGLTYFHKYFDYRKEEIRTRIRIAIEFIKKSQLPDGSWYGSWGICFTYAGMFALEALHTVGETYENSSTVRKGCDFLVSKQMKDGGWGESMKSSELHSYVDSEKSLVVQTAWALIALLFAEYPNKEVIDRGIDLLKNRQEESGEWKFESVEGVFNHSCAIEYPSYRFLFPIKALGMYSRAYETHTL

[7] = system: HL-60; assay: Inhibition of cholesterol biosynthesis in human HL60 cells at 1 uM; format: functional
Procedure, shortened: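 HL-60 cells were incubated with 2-13C-acetate and inhibitor at 1 μM, in triplicate. Newly made 13C-labelled cholesterol was separated from pre-existing unlabelled cholesterol by GC-MS. Decrease in cholesterol biosynthesis was expressed against untreated controls.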

Chain of Cycloartenol synthase (P38605 whole entry): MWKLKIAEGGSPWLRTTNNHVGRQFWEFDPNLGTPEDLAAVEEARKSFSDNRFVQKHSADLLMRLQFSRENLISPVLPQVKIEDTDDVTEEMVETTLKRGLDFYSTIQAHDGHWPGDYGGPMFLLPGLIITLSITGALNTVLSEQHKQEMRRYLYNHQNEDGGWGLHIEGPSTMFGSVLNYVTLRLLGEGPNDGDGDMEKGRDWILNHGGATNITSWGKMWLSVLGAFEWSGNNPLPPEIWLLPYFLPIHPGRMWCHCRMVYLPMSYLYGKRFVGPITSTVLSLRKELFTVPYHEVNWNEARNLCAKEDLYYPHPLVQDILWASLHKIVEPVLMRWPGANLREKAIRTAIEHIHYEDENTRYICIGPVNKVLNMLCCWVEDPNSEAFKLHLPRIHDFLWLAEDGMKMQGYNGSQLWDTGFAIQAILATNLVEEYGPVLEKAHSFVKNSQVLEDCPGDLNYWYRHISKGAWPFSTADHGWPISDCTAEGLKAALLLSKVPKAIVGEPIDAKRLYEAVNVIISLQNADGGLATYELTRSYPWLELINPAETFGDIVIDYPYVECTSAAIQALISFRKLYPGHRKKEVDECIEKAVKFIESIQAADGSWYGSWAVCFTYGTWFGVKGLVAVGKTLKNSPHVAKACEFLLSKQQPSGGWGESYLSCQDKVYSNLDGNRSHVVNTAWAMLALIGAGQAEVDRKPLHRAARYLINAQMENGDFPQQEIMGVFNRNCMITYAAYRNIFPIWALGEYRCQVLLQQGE

SMILES | pIC50 [1] | pIC50 [2] | pIC50 [3] | pIC50 [4] | pIC50 [5] | pIC50 [6] | inhibition at 1 µM [7]
CC(C)CCC[C@@H](C)[C@H]1CCC2=C(CCC[n+]3ccccc3)CCC[C@@]21C | 5.46 | 4.90 | 6.70 | < 4.70 | 4.96 | 5.38 | 
CC(C)CCC[C@@H](C)[C@H]1CCC2=C(CCCN3CCCCC3)CCC[C@@]21C | < 4.00 | 4.92 | 6.30 | < 4.70 | 4.77 | 5.68 | 
C=CCN(C)CCCC1=C2CC[C@H]([C@H](C)CCCC(C)C)[C@@]2(C)CCC1 | < 4.00 | 6.00 | 6.22 | 6.10 | 6.05 | 5.82 | > 90%
CC(C)CCC[C@@H](C)[C@H]1CCC2=C(CCCN(C)C)CCC[C@@]21C | < 4.00 | 5.35 | 6.52 | 6.22 | 4.89 | 5.89 | > 90%
C=CCN(C)CCCCCCOc1ccc(C(=O)c2ccc(Br)cc2)c(F)c1 | 5.10 |  |  |  |  |  | > 90%
CNCCCC1=C2CC[C@H]([C@H](C)CCCC(C)C)[C@@]2(C)CCC1 | < 4.00 | < 4.70 | < 4.70 | < 4.70 | < 4.70 | < 4.70 | 
CN(C)Cc1ccc(C2CCC(N(C)C(=O)c3ccc(Cl)cc3)CC2)cc1 (configuration not stated) | < 4.30 |  |  |  |  |  | 60%
CC(C)CCC[C@@H](C)[C@H]1CCC2=C(CCC[N+](C)(C)[O-])CCC[C@@]21C | 4.70 | < 4.70 | 5.89 | 5.52 | 4.82 | 5.60 | 
